An excerpt weighted towards active compounds, which were near 2.9% of everything screened.
PglD DTNB = C. jejuni PglD acetyltransferase inhibitors, primary screen, biochemical, DTNB colorimetric, single point; UDP-N-acetylbacillosamine N-acetyltransferase PglD (Campylobacter jejuni); 360,000 compounds, 0.098% hits; purified PglD enzyme, DTNB colorimetric CoA detection; AID 602405, 2012; inhibition, % at 12.5 µM; in the data active = inhibition above about 16%, passing the limit was not always enough
Vif imaging = HIV Vif self-association inhibitors, primary screen, imaging, HEK293T, single point; inhibition, % at 7.49 µM; 340,000 compounds, 0.35% hits; HEK293T cells, Vif self-association by quenched fluorescence, 24 h; in the data active = inhibition above about 50%, passing the limit was not always enough
Cneo AK release = Cryptococcus neoformans cell lysis inducers, primary screen, AK release luminescence, single concentration; lysis activity, % at 15 µM; C. neoformans lysis, adenylate kinase release luminescence, 4 h; normalised: neutral wells 0, clomiphene wells 100; 360,000 compounds, 0.2% hits;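 active = mean lysis activity across replicates of at least 80%, whatever share of replicates individually reach that level; inactive = mean lysis activity below 80%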
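Assay system: Cryptococcus neoformans yeast cells / Dosing: single-point compound dose / Timing: 4 h at 37 °C static, read 1 h later / Measured by: luminescence of released adenylate kinase using an AK detection reagent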
PGC1a acetyl inh = inhibitors of PGC1a acetylation signal, primary screen, cell-based, U2OS, AlphaScreen, inhibitor mode | AlphaScreen anti-acetyl-lysine; with virally co-expressed GCN5 acetyltransferase | inhibition, % at 15.6 µM | 350,000 compounds, 0.17% hits;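 active = every replicate shows inhibition of at least 40%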;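 also: 0% = neutral control wells and 100% = positive control wells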
FGF22 binding = binders of human FGF22 protein, primary screen, FGF22 synaptogenesis inhibitor project, biophysical, thermal shift, single point. Fibroblast growth factor 22 (Homo sapiens), Q9HCT0. 340,000 compounds, 1.5% hits. activity (Tm shift, normalised), % at 9.99 µM. recombinant FGF22 thermal shift, SYPRO orange fluorescence; percent of sucrose octasulfate shift, DMSO zero;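 active = mean Tm shift, scaled 0 neutral to 100 positive control, at about 1.3% or above, every replicate too, limit read from the data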
Target sequence (Q9HCT0 whole entry, looked up): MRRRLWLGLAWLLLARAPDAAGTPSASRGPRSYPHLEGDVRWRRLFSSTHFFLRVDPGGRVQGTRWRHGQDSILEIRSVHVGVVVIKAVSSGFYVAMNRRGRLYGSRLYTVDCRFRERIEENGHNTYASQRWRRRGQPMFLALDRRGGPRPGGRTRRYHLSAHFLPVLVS
rRNA inh HTS = reduced GFP signal of wild-type E. coli, primary screen, bacterial rRNA inhibitor project, GFP/RFP fluorescence, OD600, single point; AID 720706, 2013; E. coli WT GFP vs humanized-ribosome RFP mutants, 24 h; stronger effect = lower value; DMSO median 0, no signal -100; 350,000 compounds, 1.6% hits; GFP signal change (wild-type ribosome), % (concentration not given with the values);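 active = significant combined selectivity score with lowered wild-type GFP, culture density cut under 30%, mutant RFP and density less affected; inactive = any of these conditions unmet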
The depositor's hits bear a star; . = not tested or not shown.

SMILES	PglD DTNB	Vif imaging	Cneo AK release	PGC1a acetyl inh	FGF22 binding	rRNA inh HTS
CCCCOc1ncnc2c1[nH]c1ccc(OCC)cc12	0.4	-5.8	7.2	5.1	.	.
CCNC(=O)[C@@H]1[C@@H](CO)[C@@H]2Cn3c(ccc(/C=C/c4ccccc4)c3=O)[C@H]1N2	0.4	.	-1.2	-10.3	0.1	2.6
CC(C)CC#Cc1ccc2c(c1)O[C@H](CN(C)Cc1ccccc1)[C@H](C)CN([C@@H](C)CO)S2(=O)=O	.	.	.	48.0*	.	-11.0
Clc1ccc(-c2noc(CN(Cc3ccccn3)CC3CCCO3)n2)cc1 (stereo not drawn)	.	30.1	.	-20.3	43.4*	-34.7
O=Cc1ccc(-n2cncn2)cc1	.	6.4	.	.	0.1	-0.2
Cc1ccc(Cl)cc1N1CCN(C(=O)Cc2c(C(=O)O)[nH]c3ccccc23)CC1	-0.9	.	0.5	8.7	0.4	-30.4*
CC1CCc2nc3ccccc3c(C(=O)OCC(=O)NC3CCS(=O)(=O)C3)c2C1 (stereo not drawn)	.	-2.2	.	.	0.1	-28.9*
CCn1cc(Br)c(C(=O)Nc2ccc(C(=O)OC(C)C)cc2)n1	-4.0	-15.1	-5.7	-4.5	-0.2	-21.4*
O=S(=O)(c1ccc2[nH]ccc2c1)N1CCCCCC1	2.2	-7.1	9.3	68.0*	0.1	-25.6
Cc1nonc1CN(C)C(=O)c1ccc(OC2CCN(Cc3ccccn3)CC2)cc1	-4.9	2.4	-0.1	.	44.0*	.
CC(C)CC#Cc1ccc2c(c1)O[C@H](CN(C)Cc1ccccn1)[C@H](C)CN([C@@H](C)CO)S2(=O)=O	-0.9	.	-11.5	-0.8	-0.1	-28.7
O=C(C1CCOCC1)N1[C@H](CO)[C@@H](c2ccccc2)C12CN(Cc1cccnc1)C2	.	.	.	13.4	-0.2	3.2
CC(=O)NCCOc1cccc2ccccc12	-2.5	8.7	0.2	0.6	.	.
Oc1cccc2c3c(oc12)CCCC3	6.5	69.8*	5.3	4.7	0.2	-12.1
O=C(c1ccc(F)cc1)N1CCCCN2[C@H](CO)[C@H](c3ccc(-c4ccc(F)cc4)cc3)[C@H]2C1	-3.6	.	4.3	8.7	0.2	.
O=[N+]([O-])c1cccc(N/N=C/c2cccc(O)c2O)c1	.	63.8*	.	11.1	0.5	-7.6
COc1cc(NC(=O)c2ccc([N+](=O)[O-])o2)ccc1NC(=O)c1ccco1	-1.7	-1.5	-6.7	15.6	0.0	-21.7*
O=C(CNC(=O)c1ccco1)N/N=C/c1ccc(O)c([N+](=O)[O-])c1	4.0	7.9	0.1	2.9	0.1	2.3
COc1ccc(NC(=O)C2C(c3ccccc3)C2(Cl)Cl)cc1 (stereo not drawn)	.	-8.4	.	.	0.6	-39.1*
CN1CCN(C(=O)c2cnn(-c3ccccc3)c2NC(=O)c2ccccc2)CC1	.	7.2	.	.	43.4*	.
Cc1ccccc1/C=N/Nc1ccnc2cc(Cl)ccc12	1.0	0.4	-1.5	.	0.0	1.0
O=C(NC1CCCC1)N1CCCCN2[C@H](CO)[C@@H](c3ccc(-c4cncnc4)cc3)[C@H]2C1	2.8	.	106.4*	2.2	0.1	2.2
C[C@H]1CN([C@@H](C)CO)C(=O)c2cc(NC(=O)Nc3ccccc3)ccc2O[C@@H]1CN(C)Cc1ccc(Oc2ccccc2)cc1	1.7	.	44.0	-6.4	-0.4	1.6
C[C@H]1CN([C@@H](C)CO)S(=O)(=O)c2ccc(C#Cc3ccccn3)cc2O[C@@H]1CN(C)Cc1ccccc1	0.9	.	107.0*	-14.1	-0.2	-9.2
OC[C@@H]1[C@H](c2ccc(-c3ccccc3)cc2)[C@@H]2CN(Cc3ccccn3)CCCCN12	7.7	.	-0.3	2.3	-0.2	1.2
SMILES	PglD DTNB	Vif imaging	Cneo AK release	PGC1a acetyl inh	FGF22 binding	rRNA inh HTS
O=C(c1ccc(Br)cc1)c1cn[nH]c1-c1ccccc1O	.	-10.3	.	.	-0.1	0.1
COc1ccc(C(=O)NC(=S)NNC(=O)c2c(-c3ccccc3)noc2C)cc1OC	3.6	2.7	4.4	9.7	0.1	-40.2
O=C(CC1SC2=NCCN2C1=O)Nc1ccc(Br)cc1 (stereo not drawn)	-7.5	53.3*	0.3	1.0	.	2.5
CCOC(=O)c1ccc(NC(=S)NCCc2ccccc2F)cc1	8.0	-2.9	15.8	4.3	44.0*	.
Cc1ccc(Oc2ccc(S(=O)(=O)Nc3ccc(C(=O)O)cc3)cc2)cc1	-1.7	16.2	-1.0	.	0.0	-23.3
Cc1nonc1OCCNCCNc1ccc([N+](=O)[O-])cc1Cl	.	7.4	.	-5.2	0.3	1.6
CO[C@H]1CC[C@@H]2CCN(C)C(=O)C[C@@H](c3ccccc3)CN(C)C(=O)c3cccc(C#N)c3OC[C@H]1O2	-0.6	.	0.0	.	0.0	1.7
COc1ccccc1NC(=O)NCCc1c[nH]c2ccccc12	.	-1.9	.	-1.3	0.1	-21.8*
CC(C)CC#Cc1ccc2c(c1)O[C@@H](CN(C)Cc1ccccn1)[C@H](C)CN([C@H](C)CO)S2(=O)=O	-1.7	.	-12.6	4.0	-0.3	-22.9*
CNC(=O)C[C@H]1CC[C@H]2[C@@H](COc3ccc(NC(=O)CN(C)C)cc3C(=O)N2C)O1	.	.	.	.	.	2.4
CCCOc1ccc(C(CC(=O)O)NC(=O)c2sc3ccccc3c2Cl)cc1 (stereo not drawn)	.	-1.2	.	0.2	43.1*	-13.5
COC(=O)C1=C(C)N(Cc2ccccc2)C(=NCc2ccccc2)N[C@H]1c1cccc(F)c1	-4.5	-10.0	-2.8	.	45.1*	-56.8
C[C@H](NC(=O)C[C@H]1CC[C@@H](NC(=O)CN2CCOCC2)[C@H](CO)O1)c1ccccc1	1.2	.	3.8	1.7	0.0	0.2
C[C@H]1CCCCO[C@H](CN(C)S(=O)(=O)c2ccc(F)cc2)[C@@H](C)CN([C@@H](C)CO)C(=O)c2cc(NC(=O)Nc3ccc(C(F)(F)F)cc3)ccc2O1	9.1	.	-8.1	2.8	.	-3.1
O=[N+]([O-])c1cccc(NC(=S)NCc2ccncc2)c1	.	2.9	.	7.6	-0.4	5.0

Bioassay records deposited in PubChem by Broad Institute.
